Entries after “also recorded” stand apart in the source; their conditions may differ.
Key:
zebrafish Mc4r = conditions: 2013, cited from earlier work
hMc2r = conditions: ref Metherell et al., 2005; Sebag and Hinkle, 2007; cited from earlier work
Mc2r and Mc5r orthologs = conditions: ref Thomas et al., 2018, Dores et al., Barney et al., 2019; cited from earlier work
gMc2r/gMrap1 = test: cAMP-reporter gene assay, gMc2r co-expressed with gMrap1; type: cell-based, spotted gar (Lepisosteus oculatus)
Method in brief: (§1)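 CHO cells (F12K, 10% FBS, 37 °C, 5% CO2) nucleofected with 2 μg each of gar receptor cDNA, with or without gar Mrap1 or Mrap2, plus CRE-luciferase. After 48 h, stimulated 4 h at 37 °C in serum-free medium with hACTH(1–24) 10−13–10−6 M or NDP-MSH 10−12–10−6 M. Luminescence read after a 5 min luciferase reagent step. Medium-only background subtracted. EC50 from Michaelis-Menten fits; triplicates.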

gMc1r = test: cAMP-reporter gene assay, gMc1r expressed alone; type: cell-based, spotted gar (Lepisosteus oculatus); conditions: comparison of EC50 values, p < 0.001
gMc1r/gMrap1 = test: cAMP-reporter gene assay, gMc1r co-expressed with gMrap1; type: cell-based, spotted gar (Lepisosteus oculatus); conditions: Fig. 3A, vs gMc1r alone; for effect of gMrap1 co-expression on Vmax value: hACTH(1–24) p < 0.001, NDP-MSH p = 0.02, T-test; for effect of gMrap1 co-expression on ligand sensitivity: p = 0.90 (hACTH(1–24)), p = 0.92 (NDP-MSH)
Method in brief: as §1

gMc1r/gMrap2 = test: cAMP-reporter gene assay, gMc1r co-expressed with gMrap2; type: cell-based, spotted gar (Lepisosteus oculatus); conditions: Fig. 3B, vs gMc1r alone; for effect of gMrap2 co-expression on Vmax value: hACTH(1–24) P = 0.43, NDP-MSH p = 0.42, T-test; for effect of gMrap2 co-expression on ligand sensitivity: p = 0.12 (hACTH(1–24)), p = 0.28 (NDP-MSH)
Method in brief: as §1

gMc3r = test: cAMP-reporter gene assay, gMc3r expressed alone; type: cell-based, spotted gar (Lepisosteus oculatus); conditions: p = 0.03
gMc3r/gMrap1 = test: cAMP-reporter gene assay, gMc3r co-expressed with gMrap1; type: cell-based, spotted gar (Lepisosteus oculatus); conditions: Fig. 4A, vs gMc3r alone; for effect of gMrap1 co-expression on ligand sensitivity: p = 0.49 (hACTH(1–24)), p = 0.98 (NDP-MSH)
Method in brief: as §1

gMc3r/gMrap2 = test: cAMP-reporter gene assay, gMc3r co-expressed with gMrap2; type: cell-based, spotted gar (Lepisosteus oculatus); conditions: Fig. 4B, vs gMc3r alone; for effect of gMrap2 co-expression on Vmax value: hACTH(1–24) p – 0.99, NDP-MSH p > 0.001 (so in the source), T-test; for effect of gMrap2 co-expression on ligand sensitivity: p = 0.98 (both ligands)
gMc4r = test: cAMP-reporter gene assay, gMc4r expressed alone; type: cell-based, spotted gar (Lepisosteus oculatus); conditions: p = 0.11
Method in brief: as §1

gMc4r/gMrap1 = test: cAMP-reporter gene assay, gMc4r co-expressed with gMrap1; type: cell-based, spotted gar (Lepisosteus oculatus); conditions: Fig. 5A, vs gMc4r alone; for effect of gMrap1 co-expression on ligand sensitivity: p = 0.49 (hACTH(1–24)), p = 0.98 (NDP-MSH)
Method in brief: as §1

gMc4r/gMrap2 = test: cAMP-reporter gene assay, gMc4r co-expressed with gMrap2; type: cell-based, spotted gar (Lepisosteus oculatus); conditions: Fig. 5B; vs gMc4r alone; p < 0.001 (both ligands); T-test
gMc5r = test: cAMP-reporter gene assay, gMc5r expressed alone; type: cell-based, spotted gar (Lepisosteus oculatus); conditions: p = 0.07, T-test
gMc5r/gMrap1 = test: cAMP-reporter gene assay, gMc5r co-expressed with gMrap1; type: cell-based, spotted gar (Lepisosteus oculatus); conditions: Fig. 6A, 6B, vs gMc5r alone; for effect of gMrap1 co-expression on Vmax: hACTH(1–24) p = 0.44, NDP-MSH p = 0.01, T-test; for effect of gMrap1 co-expression on ligand sensitivity: hACTH(1–24) p = 0.5, NDP-MSH p = 0.64
Method in brief: as §1

gMc5r/gMrap2 = test: cAMP-reporter gene assay, gMc5r co-expressed with gMrap2; type: cell-based, spotted gar (Lepisosteus oculatus); conditions: Fig. 6A, 6B, vs gMc5r alone; for effect of gMrap2 co-expression on Vmax: hACTH(1–24) p = 0.001, NDP-MSH p = 0.007, T-test; for effect of gMrap2 co-expression on ligand sensitivity: hACTH(1–24) p = 0.5
Method in brief: as §1

hMc2r/mMrap1 = conditions: ref Liang et al., 2011; cited from earlier work
mouse Mc4r = conditions: activation by NDP-MSH; ref Asai et al., 2013; cited from earlier work
gMc2r = test: cAMP-reporter gene assay, gMc2r expressed alone; type: cell-based, spotted gar (Lepisosteus oculatus); conditions: Fig. 2A; CHO cells, CRE-Luciferase, 4 h at 37 °C, 10^−13M to 10^−6M; n = 3
Method in brief: as §1

gMc2r/gMrap2 = test: cAMP-reporter gene assay, gMc2r co-expressed with gMrap2; type: cell-based, spotted gar (Lepisosteus oculatus); conditions: Fig. 2A, CHO cells, CRE-Luciferase, 4 h at 37 °C, 10^−13M to 10^−6M, n = 3
Method in brief: as §1

[1] = system: Gallus gallus (chicken; c) Mc5r with cMrap1; conditions: ref Thomas et al., 2018; cited from earlier work

Substance | effect of gMrap1 co-expression on Vmax value (gMc1r/gMrap1) | effect of gMrap1 co-expression on ligand sensitivity (gMc1r/gMrap1) | effect of gMrap2 co-expression on Vmax value (gMc1r/gMrap2) | effect of gMrap2 co-expression on ligand sensitivity (gMc1r/gMrap2) | effect of gMrap1 co-expression on Vmax value (gMc3r/gMrap1) | effect of gMrap1 co-expression on ligand sensitivity (gMc3r/gMrap1) | effect of gMrap2 co-expression on Vmax value (gMc3r/gMrap2) | effect of gMrap2 co-expression on ligand sensitivity (gMc3r/gMrap2) | efficacy of hACTH(1–24) compared with NDP-MSH (gMc4r) | effect of gMrap1 co-expression on Vmax value (gMc4r/gMrap1) | effect of gMrap1 co-expression on ligand sensitivity (gMc4r/gMrap1) | effect of gMrap2 co-expression on Vmax (gMc4r/gMrap2) | effect of gMrap1 co-expression on Vmax (gMc5r/gMrap1) | effect of gMrap1 co-expression on ligand sensitivity (gMc5r/gMrap1) | effect of gMrap2 co-expression on Vmax (gMc5r/gMrap2) | effect of gMrap2 co-expression on ligand sensitivity (gMc5r/gMrap2) | further results
ACTH | – | – | – | – | – | – | – | – | – | – | – | – | – | – | – | – | effect of Mrap2 co-expression on sensitivity for activation by ACTH (zebrafish Mc4r; ref Josep Agulleiro et al.): sensitivity for activation by ACTH increases as well; stimulation of hMc2r/Mrap1 by ACTH (hMc2r): in the correct configuration to be stimulated by ACTH; effect of Mrap1 co-expression on sensitivity to stimulation by ACTH (Mc2r and Mc5r orthologs): enhanced sensitivity to stimulation by ACTH
Nle^4, D-Phe^7-α-MSH [NDP-MSH] | decrease in the Vmax value | had no effect on sensitivity to stimulation; also recorded: no effect on the sensitivity of gMc1r | no effect on the Vmax value | no effect, in either a positive or negative manner, on the sensitivity of gMc1r | no effect on the Vmax value | had no effect on sensitivity to stimulation | decrease in the Vmax value | no effect either positive or negative on the sensitivity of gMc3r | can be activated with equal efficacy | no effect on the Vmax value | had no effect on sensitivity to stimulation; also recorded: no statistical effect on the sensitivity of gMc4r | statistically higher than the Vmax for the dose response curve when gMc4r was expressed alone; also recorded: comparable in magnitude to the Vmax value for the gMc4r/gMrap2 cells stimulated hACTH(1–24); also recorded: the amplitude of stimulation (Vmax) also increased for both ligands | increase in Vmax | had no effect on sensitivity to stimulation; also recorded: no effect, either positive or negative, on the sensitivity of the receptor | increase in Vmax | did not increase sensitivity; also recorded: no effect, either positive or negative, on the sensitivity of the receptor | activation of gMc2r/gMrap1 by NDP-MSH (gMc2r/gMrap1; Fig. 2B, CHO cells, 4 h at 37 °C, 10^−12M to 10^−6M, n = 3): low level of activation (only at 10^−7M and 10^−6M); also recorded: activation was observed, but only at concentrations of 10^−7 M and 10^−6M; also recorded: weak activation only at 10 ^7M and 10^−6M; also recorded: could be activated to a limited degree by NDP-MSH at concentrations of 10^−7M and 10^−6M; degree of stimulation relative to stimulation at saturation by hACTH(1–24) (gMc2r/gMrap1; NDP-MSH at 10^−6 M vs 10^−9M hACTH(1–24), Fig. 2B): roughly 40%; sensitivity to NDP-MSH compared with hACTH(1–24) (gMc1r): much more sensitive to stimulation by NDP-MSH than to stimulation by hACTH(1–24); sensitivity to NDP-MSH compared with hACTH(1–24) (gMc3r): higher sensitivity for stimulation by NDP-MSH than by stimulation with hACTH(1–24); EC50 of NDP-MSH compared with hACTH (1–24) (gMc5r): not statistically different from stimulation with hACTH (1–24); response to NDP-MSH (hMc2r/mMrap1): did not evoke a response; effect of Mrap2 co-expression on ligand sensitivity (mouse Mc4r): enhances ligand sensitivity of the receptor to activation by NDP-MSH; effect of Mrap2 co-expression on ligand sensitivity (zebrafish Mc4r; activation by NDP-MSH, ref Sebag et al.): enhances ligand sensitivity of the receptor to activation by NDP-MSH
hACTH(1–24): Human (h) ACTH(1–24), purchased from Sigma-Aldrich; 96% primary sequence identity with gACTH(1–24) | decrease in the Vmax value | had no effect on sensitivity to stimulation | no effect on the Vmax value | no effect, in either a positive or negative manner, on the sensitivity of gMc1r | no effect on the Vmax value | had no effect on sensitivity to stimulation | no effect on the Vmax value | no effect either positive or negative on the sensitivity of gMc3r | can be activated with equal efficacy | no effect on the Vmax value | had no effect on sensitivity to stimulation; also recorded: no statistical effect on the sensitivity of gMc4r | statistically higher than the Vmax for the dose response curve when gMc4r was expressed alone; also recorded: the amplitude of stimulation (Vmax) also increased for both ligands | no change in the Vmax value | had no effect on sensitivity to stimulation; also recorded: negligible shift in sensitivity; also recorded: no effect, either positive or negative, on the sensitivity of the receptor | increase in the Vmax value | did not affect sensitivity; also recorded: no effect, either positive or negative, on the sensitivity of the receptor | activation of gMc2r expressed alone by hACTH(1–24) (gMc2r): activation of gMc2r did not occur when the receptor was expressed alone; also recorded: did not result in activation of the receptor; also recorded: no activation when expressed alone; activation of gMc2r co-expressed with gMrap1 by hACTH(1–24) (gMc2r/gMrap1; Fig. 2A, CHO cells, CRE-Luciferase, 4 h at 37 °C, n = 3): obligatory requirement for co-expression with gMrap1 in order for the receptor to be activated by hACTH(1–24); also recorded: activation of the receptor was recovered; concentration at which activation reached saturation (gMc2r/gMrap1; Fig. 2B, CHO cells, 4 h at 37 °C): 10^−9 M; activation of gMc2r co-expressed with gMrap2 (gMc2r/gMrap2): activation did not occur; also recorded: gMrap2 did not facilitate activation of gMc2r; activation of gMc2r co-expressed with gMrap2 (gMc2r/gMrap2; listed as hACTH (1–24)): there was no activation; effect of gMrap1 co-expression on ligand sensitivity (gMc3r/gMrap1; listed as hACTH (1–24)): no effect either positive or negative on sensitivity; effect of cMrap1 co-expression on sensitivity to stimulation [1]: significantly increased the sensitivity

Source: paper PMC7263024 (General and comparative endocrinology, 2019)
